The values below come from ChEMBL document CHEMBL1275278, “Synthesis and pharmacological evaluation of clubbed isopropylthiazole derived triazolothiadiazoles, triazolothiadiazines and mannich bases as potential antimicrobial and antitubercular agents” (Eur J Med Chem, 2010).

What is called MIC is the lowest concentration found to suppress growth. The low end stands for a more susceptible organism, the high end for a less susceptible organism.

≈ marks a conversion by molar mass, not a printed value.

One data set relates to Enterococcus faecalis. The experiment in a line: Antibacterial activity against Streptococcus faecalis ATCC 14506 after 24 hrs by broth microdilution method. It counts as functional. To be noted: ATCC 14506, 24 h. An outline of the steps: (§1)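 Broth dilution in Mueller-Hinton broth. Tubes inoculated at 10⁵ cfu/mL and incubated 37 °C for 24 h. MIC taken as lowest concentration completely inhibiting growth. Media and media-plus-DMSO growth controls; ciprofloxacin and norfloxacin as reference standards.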
(In general: In broth dilution the organism is exposed to a series of concentrations in liquid medium.)

Another data set relates to Saccharomyces cerevisiae. The experiment in a line: Antifungal activity against Saccharomyces cerevisiae ATCC 9763 after 24 hrs by broth microdilution method. Format: functional. As to conditions: ATCC 9763, 24 h.
The subject of a further data set is Aspergillus niger. The experiment in a line: Antifungal activity against Aspergillus niger ATCC 6275 after 24 hrs by broth microdilution method. Format: functional. As to conditions: ATCC 6275, 24 h.
The next data set relates to Candida tropicalis. Kind of data set: Antifungal activity against Candida tropicalis ATCC 1369 after 24 hrs by broth microdilution method. As to conditions: ATCC 1369, 24 h. Format: functional.
For the next data set, the system named is Klebsiella pneumoniae. Kind of data set: Antibacterial activity against Klebsiella pneumoniae ATCC 10031 after 24 hrs by broth microdilution method. Format: functional. As to conditions: ATCC 10031, 24 h. An outline of the steps: as §1
The test system of the next data set is A549. Kind of data set: Cytotoxicity against human A549 cells assessed as cell viability at 250 uM by MTT assay. Format: cell-based. To be noted: a549, 250 µM. The method in brief:
(§2)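 A549 lung adenocarcinoma cells grown with fetal bovine serum. Compounds held as 10 mM DMSO stocks at −20 °C and diluted in culture medium before treatment (50–250 µM). Viability read by MTT assay against untreated cells and DMSO vehicle control. Two experiments, each with triplicate readings.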
For orientation: Formazan colour is commonly taken as a measure of viable cells.

The next data set has as its system Staphylococcus aureus. Kind of data set: Antibacterial activity against Staphylococcus aureus ATCC 11632 after 24 hrs by broth microdilution method. Format: functional. As to conditions: ATCC 11632, 24 h. The method in brief: as §1
The test system of data set [1] is Mycobacterium tuberculosis. The experiment in a line: Antimycobacterial activity against Mycobacterium tuberculosis H37Rv after 21 days by broth dilution assay. It counts as functional. To be noted: 504 h. An outline of the steps:
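Frozen culture in Middlebrook 7H9 broth with 10% albumin-dextrose-catalase and 0.2% glycerol, thawed and diluted in broth to 10⁵ cfu/mL. Compounds dissolved in DMSO, twofold diluted in broth; final DMSO 1.3%. Tubes inoculated, incubated at 37 °C. Growth compared visually against drug-free and drug- and inoculum-free controls and isoniazid. MIC = lowest concentration inhibiting ≥99% of the starting bacterial population.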

Another data set deals with Bacillus subtilis. Kind of data set: Antibacterial activity against Bacillus subtilis ATCC 60511 after 24 hrs by broth microdilution method. To be noted: ATCC 60511, 24 h. Format: functional. An outline of the steps:
as §1

The subject of the next data set is Escherichia coli. Kind of data set: Antibacterial activity against Escherichia coli ATCC 10536 after 24 hrs by broth microdilution method. As to conditions: ATCC 10536, 24 h. It counts as functional. The method in brief: as §1
Another data set relates to Pseudomonas aeruginosa. Kind of data set: Antibacterial activity against Pseudomonas aeruginosa ATCC 10145 after 24 hrs by broth microdilution method. Format: functional. As to conditions: ATCC 10145, 24 h. The method in brief:
as §1

Data set [2] can be described thus: Cytotoxicity against human A549 cells assessed as cell viability at 250 uM by MTT assay relative to control. Format: cell-based. As to conditions: read-out: Activity. The method in brief:
as §2

Take `CC(C)c1csc(-c2nnc3n2NC(c2ccc(F)cc2F)S3)n1` (stereo not drawn): the MIC in the data set on Enterococcus faecalis worked out at 4 µg/mL (≈ 10.9 µM); against Saccharomyces cerevisiae, 62.5 µg/mL (≈ 171 µM); in the data set on Aspergillus niger it was 31.2 µg/mL (≈ 85.5 µM); with Candida tropicalis, 125 µg/mL (≈ 342 µM); in the data set with Klebsiella pneumoniae it was 31.2 µg/mL (≈ 85.5 µM); against Staphylococcus aureus, 8 µg/mL (≈ 21.9 µM). Besides, the MIC is 4 µg/mL (≈ 10.9 µM) in [1], 4 µg/mL (≈ 10.9 µM) against Bacillus subtilis, 16 µg/mL (≈ 43.8 µM) with Escherichia coli and 16 µg/mL (≈ 43.8 µM) in the data set with Pseudomonas aeruginosa. In the data set on A549, the Activity entry is recorded as “Toxic”.

Take `COc1cc(/C=N/n2c(-c3nc(C(C)C)cs3)nn(CN3CCN(C)CC3)c2=S)cc(OC)c1OC`: the minimal inhibitory concentration (MIC) with Enterococcus faecalis was 8 µg/mL (≈ 15 µM); against Saccharomyces cerevisiae it was 125 µg/mL (≈ 235 µM); in the data set with Aspergillus niger it was 16 µg/mL (≈ 30.1 µM); against Candida tropicalis it was 62.5 µg/mL (≈ 118 µM); in the data set on Klebsiella pneumoniae, 16 µg/mL (≈ 30.1 µM); in the data set on Staphylococcus aureus it was 16 µg/mL (≈ 30.1 µM). In addition, the MIC in data set [1] is 8 µg/mL (≈ 15 µM); in the data set with Bacillus subtilis, 4 µg/mL (≈ 7.52 µM); against Escherichia coli, 8 µg/mL (≈ 15 µM); against Pseudomonas aeruginosa it was 31.2 µg/mL (≈ 58.8 µM). In addition, the viability at 250 µM in [2] came out at 50%.

As for `CC(C)c1csc(-c2nn(CN3CCN(C)CC3)c(=S)n2/N=C/c2ccc(N(C)C)cc2)n1`, the MIC was determined as 4 µg/mL (≈ 8.25 µM) against Enterococcus faecalis; 16 µg/mL (≈ 33 µM) against Saccharomyces cerevisiae; 8 µg/mL (≈ 16.5 µM) in the data set with Aspergillus niger; 31.2 µg/mL (≈ 64.5 µM) against Candida tropicalis; 4 µg/mL (≈ 8.25 µM) in the data set with Klebsiella pneumoniae; 31.2 µg/mL (≈ 64.5 µM) with Staphylococcus aureus. The MIC turned out to be 4 µg/mL (≈ 8.25 µM) in data set [1], 8 µg/mL (≈ 16.5 µM) against Bacillus subtilis, 16 µg/mL (≈ 33 µM) in the data set on Escherichia coli and 31.2 µg/mL (≈ 64.5 µM) in the data set with Pseudomonas aeruginosa. Moreover, in data set [2], the viability at 250 µM was 50%.
